# Screening data from PubChem BioAssay.
# Compounds with a hit are over-represented: about 12% of the library has one in this group of screens.
# RAM network inh = inhibitors of the yeast RAM network, primary screen, dse1pr::URA3 reporter, 5-FOA selection; AID 868, 2007; inhibition, % at 50 µM; S. cerevisiae dse1pr::URA3 reporter, 5-FOA growth OD615, 2 d; analog-sensitive cbk1-as2 kinase mutant strain; 1.8% of 190,000 active;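 active = inhibition above a set limit, 3 SD over mean compound inhibition, cut at about 8.4% in these data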;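 also: 0% = DMSO-only wells with no growth and 100% = 10 µM 1-NA-PP1 full growth; inhibition rescues growth on 5-FOA so higher OD means more RAM inhibition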
# Lmaj promast = Leishmania major promastigote growth inhibition, primary screen | 9% of 200,000 active | inhibition, % at 10 µM | Leishmania major promastigotes, resazurin fluorescence viability; in the data active = inhibition above about 50%;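 also: promastigotes grown with compound for 44 hours at 28 °C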
# WT yeast gro inh = growth inhibition of WT strain, primary screen, mitochondrial fusion inhibitor project, WT and mutant strains, chemical genetic. 2.1% of 190,000 active. mitochondrial fusion phenotypic screen. inhibition, % at 10 µM; in the data active = inhibition above about 58%; tested in S. cerevisiae
# ABCG2 inh = ABCG2 efflux pump inhibitors, primary screen, multiplex with ABCB1, IgMXP3 cells, flow cytometry; Broad substrate specificity ATP-binding cassette transporter ABCG2 (Homo sapiens), Q9UNQ0; JC-1 efflux; inhibition, % at 6.6 µM; 0.1% of 190,000 active; AID 1325, 2008;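 active = inhibition above 80%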;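 also: 0% = DMSO and 100% = nicardipine control wells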
# Target sequence (Q9UNQ0 whole entry, looked up): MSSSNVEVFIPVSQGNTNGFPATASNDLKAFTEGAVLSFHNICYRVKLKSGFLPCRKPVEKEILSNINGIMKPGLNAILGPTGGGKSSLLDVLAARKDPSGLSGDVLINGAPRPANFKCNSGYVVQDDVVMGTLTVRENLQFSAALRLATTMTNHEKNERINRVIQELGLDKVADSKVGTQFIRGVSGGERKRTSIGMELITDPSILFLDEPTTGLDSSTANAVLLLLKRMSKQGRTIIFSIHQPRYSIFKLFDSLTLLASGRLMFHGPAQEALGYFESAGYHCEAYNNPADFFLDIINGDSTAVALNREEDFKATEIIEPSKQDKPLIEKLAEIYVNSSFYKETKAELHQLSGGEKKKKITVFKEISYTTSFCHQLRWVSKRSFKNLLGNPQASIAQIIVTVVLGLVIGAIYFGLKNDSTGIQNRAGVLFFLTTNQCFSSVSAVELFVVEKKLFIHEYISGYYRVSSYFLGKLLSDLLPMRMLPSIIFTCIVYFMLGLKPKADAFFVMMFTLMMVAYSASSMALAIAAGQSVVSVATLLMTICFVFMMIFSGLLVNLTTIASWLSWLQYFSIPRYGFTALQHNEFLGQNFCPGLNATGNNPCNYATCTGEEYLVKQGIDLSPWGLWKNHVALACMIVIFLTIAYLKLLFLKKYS
#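 test system = two drug-resistant human cell lines, ABCG2 and ABCB1 | amount = 3 million cells/mL final, two lines in 1:1 ratio | reagent = JC-1 transporter substrate | doses = one concentration, 6.6 µM final | incubation = 10 min at 25 °C | signal = flow cytometric JC-1 green MFI at 530 nm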
# ABCB1 block = ABCB1 efflux pump inhibitors, primary screen, cell-based, multiplex, flow cytometry, ABCG2 counter-screen | CCRF-Adr cells, JC-1 efflux | 0.067% of 190,000 active | ATP-dependent translocase ABCB1 (Homo sapiens), P08183 | AID 1326, 2008 | inhibition, % at 6.6 µM; in the data active = inhibition above about 40%;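 also: 0% = vehicle and 100% = reference inhibitor; higher value means more JC-1 retained so stronger ABCB1 efflux block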
# Starred values were filed as active, the others as inactive; / = no result shown.
SMILES,RAM network inh,Lmaj promast,WT yeast gro inh,ABCG2 inh,ABCB1 block
Fc1ccc(C(CCCn2nnc(-c3cccnc3)n2)c2ccc(F)cc2)cc1,10.0*,15.6,61.3*,16.6,-0.5
Cc1ccc(S(=O)(=O)Nc2ccccc2C(=O)Nc2nc(-c3ccc(F)cc3)cs2)cc1,8.2,54.0*,73.9*,4.8,0.0
Cc1c(C(=O)OCC(=O)Nc2ccc3c(c2)OCO3)cccc1[N+](=O)[O-],3.2,-4.7,3.1,36.1,9.6
Cc1[nH]c2ccc(F)cc2c1CCN(Cc1cccnc1)C(=S)Nc1ccc(F)cc1,-0.1,100.4*,5.4,1.7,0.3
CC(C(=O)Nc1ccccc1)N(c1cccc(Cl)c1)S(C)(=O)=O (centres undefined),2.2,-3.7,3.5,10.7,1.2
CC1=C(C(=O)Nc2cccnc2)C(c2ccncc2)n2nnnc2N1 (centres undefined),0.3,-3.8,-1.1,-0.7,-0.1
Cc1c(C(=O)N/N=C/c2ccc(Cl)cc2)[nH]c2ccc(Cl)cc12,8.5*,-7.3,74.8,50.0,0.6
COc1ccc(C[C@H]2CN3C(=NC[C@@H]3C(C)C)N2CCNC(=O)c2ccc(C)c(Br)c2)cc1,1.2,99.2*,2.5,1.8,0.2
O=C(N/N=C\c1ccc(-c2ccc([N+](=O)[O-])cc2)o1)C1COc2ccccc2O1 (centres undefined),2.4,96.0*,17.6,-3.4,-0.5
CCc1cc2c(SCC(=O)C(C#N)=C3N(C)c4ccccc4N3C)ncnc2s1,9.0*,-2.5,17.4,0.3,0.1
Clc1ccc(SCCCCn2ccnc2)cc1,0.7,100.1*,33.5,0.6,0.2
CCN(CC)CCCNc1oc(-c2cccc(Cl)c2)nc1C#N,0.1,100.6*,-11.5,4.7,0.4
Cc1ccc(CNC(=O)C(Cc2ccccc2)NS(=O)(=O)c2ccc(Br)s2)cc1 (centres undefined),2.2,25.6,81.0*,3.3,6.1
O=C(CCl)NN1C(=O)NC2(CCCCC2)C1=O,3.2,-2.1,15.4,3.4,-0.2
COc1ccc(C(c2nnnn2C2CCCC2)N2CCC(C(N)=O)CC2)c(OC)c1 (centres undefined),-0.1,-7.2,10.9,9.2,0.8
CCc1ccc(OC(C)c2nnc(SCC(=O)Nc3ncccc3C)n2C)cc1 (centres undefined),2.8,10.9,2.6,-0.1,-0.2
Cc1cc(=O)n(CC(=O)Nc2cc(Cl)ccc2C)c(C(C)C)n1,0.4,8.0,5.1,0.3,0.0
COc1ccc(NC(=O)CN(C)C(=O)c2oc3ccccc3c2C)cc1,0.7,-5.7,5.7,-0.2,0.0
Cc1ccc(Oc2nc(CN3CCOCC3)nc3sc4c(c23)CCC(C)C4)cc1C (centres undefined),0.8,96.9*,65.4*,-5.8,-1.6
CC(C)(C)Nc1nc(NN)nc(NC(C)(C)C)n1,0.7,81.0*,14.9,-1.3,-1.8
CCNC(=S)N(CCc1cccc(C)c1)Cc1cc2cc(OC)c(OC)cc2[nH]c1=O,0.7,8.1,-9.5,-0.9,-0.1
O=C(Nc1ccc(Cl)c(S(=O)(=O)N2CCOCC2)c1)c1ccccc1-c1ccc(C(F)(F)F)cc1,6.1,99.2*,7.3,5.2,6.6
CC1CC2(CCCCC2)Nc2ccc3ccccc3c21 (centres undefined),3.5,8.3,44.5,2.6,0.8
CN(CCN1CCOCC1)Cc1nc(-c2cccs2)no1,1.2,72.8*,5.5,2.3,0.9
NC(=S)N/N=C\c1c(OCc2ccccc2Cl)ccc2ccccc12,4.3,63.7*,61.2*,15.0,3.5
SMILES,RAM network inh,Lmaj promast,WT yeast gro inh,ABCG2 inh,ABCB1 block
Cc1ccccc1N(CC(=O)N/N=C/c1ccc(Cl)cc1)C(=O)c1ccccc1,1.2,67.5*,45.1,1.5,0.8
COC(=O)CC/C(=N/Nc1ccc(Cl)c(Cl)c1)C(=O)OC,1.3,0.7,-4.3,11.8,1.0
Cc1nnc2c3ccccc3c(Cl)nn12,0.6,-2.9,-26.3,2.7,0.1
Cc1cc(C(=O)CSc2nc3ccccc3[nH]2)c(C)n1C,4.1,5.6,2.6,5.9,0.5
COc1ccccc1NCc1ccc([N+](=O)[O-])s1,0.3,60.0*,-3.8,15.8,1.5
COc1ccc(Nc2nnc(SCC(=O)Nc3ccc4[nH]c(=O)[nH]c4c3)s2)cc1,10.4*,0.6,11.4,-0.5,-0.3
O=C(O)c1ccc(NC(CSCc2ccccc2F)C(=O)O)c([N+](=O)[O-])c1 (centres undefined),-0.5,-5.7,-2.1,1.8,1.1
O=C(Nc1nc(-c2cc3ccccc3o2)cs1)c1ccc(S(=O)(=O)N2CCCC2)cc1,3.4,22.8,-1.2,-1.3,0.3
N#Cc1cc(-c2ccccc2)nc(Oc2ccccc2)n1,2.6,41.3,-4.7,1.2,0.0
CN(CC(=O)Nc1ccc(F)cc1[N+](=O)[O-])Cc1ccccc1,0.7,6.9,3.3,12.5,0.7
C/C(=C/C(=O)Nc1cccc(F)c1)N1CCCC1,2.2,1.8,-10.7,0.5,0.3
Cc1cc(N2CCN(c3ccccc3)CC2)nc(-n2nc(C)cc2C)n1,0.8,72.2*,72.0*,24.9,1.6
O=S(Cc1ccc(Br)cc1)Cc1nnc(SCc2c(F)cccc2Cl)n1-c1ccccc1 (centres undefined),0.1,21.2,76.9*,-10.9,-3.1
Fc1ccccc1/C=N/Nc1ncnc2nc[nH]c12,0.1,52.0*,5.0,-0.6,0.0
N=c1c2c(-c3ccccc3)c(-c3ccccc3)n(Cc3ccccc3)c2ncn1CCCn1ccnc1,0.3,100.4*,-3.4,4.2,0.8
Cc1ccc(NC(=O)CC2SC(=O)N(c3ccccc3)C2=O)cc1 (centres undefined),4.1,-3.0,-6.5,0.9,-0.2
O=C(NCCCN1CCOCC1)c1cccnc1SCc1ccccc1Cl,0.1,6.1,-10.0,1.3,0.6
CN(C)c1ccc(/C=N/N=C/c2ccccc2O)cc1,1.1,-6.2,22.5,16.3,1.0
CCCC(=O)Oc1ccc(-c2nccc(C(OC)OC)n2)cc1,1.8,0.7,-1.7,0.2,0.2
COC(=O)c1cc(C(=O)OCC(=O)Nc2ccccc2OC(F)F)cc([N+](=O)[O-])c1,4.8,-2.0,-4.9,8.4,2.0
Cc1onc(-c2ccccc2)c1C(=O)N/N=C/c1cccc(O)c1,0.2,-1.6,9.2,8.8,0.7
Cc1ccccc1Cn1nc(C)c(NC(=O)C2c3ccccc3Oc3ccccc32)c1C,4.7,84.3*,3.8,-4.2,0.8
COc1ccc(C2(CNC(C)=O)CCCC2)cc1OC,-0.3,-2.7,-15.6,-4.1,-0.6
Cc1ccc(S(=O)(=O)Nc2cccc3cccnc23)cc1,2.5,99.6*,53.1,1.8,0.6
